Assay results: paper PMC4068216 (ACS Chemical Biology, 2014)

Legend:
LAT3 = molecular target: T1, LAT3 (Homo sapiens, UniProt O75387); experiment: [3H]-L-leucine uptake assay in LNCaP cells; assay type: cell-based
T1 sequence (O75387 1-559): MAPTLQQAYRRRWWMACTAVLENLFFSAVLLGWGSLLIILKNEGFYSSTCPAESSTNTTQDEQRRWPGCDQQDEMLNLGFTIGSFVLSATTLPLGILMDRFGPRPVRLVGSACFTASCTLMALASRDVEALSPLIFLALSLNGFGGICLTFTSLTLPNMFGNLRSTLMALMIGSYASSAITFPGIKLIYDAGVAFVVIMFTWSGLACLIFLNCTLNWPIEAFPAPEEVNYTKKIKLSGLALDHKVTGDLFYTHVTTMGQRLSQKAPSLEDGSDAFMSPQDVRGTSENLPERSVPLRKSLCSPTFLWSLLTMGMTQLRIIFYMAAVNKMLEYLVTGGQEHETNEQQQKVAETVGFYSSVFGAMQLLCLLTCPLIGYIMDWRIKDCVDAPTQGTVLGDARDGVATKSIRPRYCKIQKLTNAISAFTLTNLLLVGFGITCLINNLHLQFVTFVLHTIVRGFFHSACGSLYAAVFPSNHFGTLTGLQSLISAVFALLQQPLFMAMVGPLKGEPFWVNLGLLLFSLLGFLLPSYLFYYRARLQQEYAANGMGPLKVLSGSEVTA
Procedure, shortened: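 Dose–response: LNCaP cells (3 × 10^4/well) took up 0.3 μCi [3H]-L-leucine (200 nM) in leucine-free RPMI with 10% dialysed FBS for 15 min at 37 °C. Screen: 10^4 cells/well in HBSS with 10% dialysed FBS and 50 mM L-glutamine, added onto preloaded fractions, n = 1 per fraction. Controls were 0.5% DMSO and 10 mM BCH. Cells were filter-harvested for scintillation counting.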

LNCaP cells = experiment: BrdU incorporation assay in LNCaP cells; assay type: cell-based, human; conditions: BCH 10 mM, ESK242 and ESK246 50 μM, 22 h then BrdU 2 h
Procedure, shortened: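 LNCaP cells (2 × 10^5 per 6-well) adhered overnight, were serum-starved, then exposed to test compound, DMSO vehicle or BCH for 22 h. BrdU (150 μg/mL) was added for a further 2 h. Cells were detached, fixed and stained with APC anti-BrdU (1:50) and 7-AAD, then analysed by flow cytometry. Three separate experiments; one-way ANOVA.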

LAT1 = conditions: only tested on LAT1 and LAT2; cited from earlier work
[1] = system: HT-29 colorectal adenocarcinoma cell; conditions: in vitro and in vivo; cited from earlier work
[2] = substrate: CC(C)C[C@H](N)C(=O)O; experiment: [3H]-L-leucine uptake in Xenopus laevis oocytes expressing LAT3; assay type: cell-based, human; conditions: other: no inhibitor, pH 7.5

NC1(C(=O)O)CC2CCC1C2 (stereo not shown) [BCH, 2-aminobicyclo[2.2.1]heptane-2-carboxylic acid]
IC50 (LAT3): 4.06 ± 0.0011 mM
leucine uptake (LAT3; high-throughput screen, positive control 10 mM, LNCaP cells): 30–40 % of control
BrdU incorporation (LNCaP cells): 14.7%
BrdU incorporation relative to control (LNCaP cells): 51.6 % of control

Nc1cc(COc2c(Cl)cc(C[C@H](N)C(=O)O)cc2Cl)c2oc(-c3ccccc3)nc2c1 [JPH203/KYT-0353]
selectivity, LAT1 versus LAT2 (LAT1): selectivity for LAT1-mediated transport
HT-29 cell growth [1]: suppression of HT-29 colorectal adenocarcinoma cell growth in vitro and in vivo

B1: LAT3 (Homo sapiens) (protein)
chain: T1 sequence (O75387 1-559)
Km [2]: 6.3 ± 0.5 mM
